How the values were obtained:
Plasmodium falciparum [1] = test: Growth inhibition of Plasmodium falciparum D6 infected in human erythrocytes assessed as reduction in [3H]-isoleucine incorporation pretreated for 24 hrs followed by [3H]-isoleucine addition and measured after 18 hrs by liquid scintillation counting method; format: functional, organism-based
Plasmodium falciparum [2] = test: Growth inhibition of Plasmodium falciparum ITG2 infected in human erythrocytes assessed as reduction in [3H]-isoleucine incorporation pretreated for 24 hrs followed by [3H]-isoleucine addition and measured after 18 hrs by liquid scintillation counting method; format: functional, organism-based
Plasmodium falciparum [3] = test: Antiplasmodial activity against chloroquine-sensitive Plasmodium falciparum 3D7 asynchronous cultures infected in human erythrocytes measured after 72 hrs by SYBR Green1 dye based fluorescence assay; format: functional, organism-based; conditions: 3D7, 72 h
Method in brief: (§1)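 Parasites kept in human erythrocytes at 5% hematocrit in RPMI-1640 (HEPES) with 0.5% AlbuMaxII, 0.2% glucose, 0.2% bicarbonate, 15 µM hypoxanthine, 37 °C, CO₂. Two-fold serial dilutions spanning 5 µM to 78 nM were applied to asynchronous cultures at 0.8-1% parasitaemia, 1% haematocrit, for 72 h. SYBR Green I lysis buffer was added for 2 h, with fluorescence read at Ex 485/Em 535 nm. IC50 was derived from DNA signal against drug-free controls.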

Plasmodium falciparum [4] = test: Antiplasmodial activity against chloroquine-resistant Plasmodium falciparum K1 asynchronous cultures infected in human erythrocytes measured after 72 hrs by SYBR Green1 dye based fluorescence assay; format: functional, organism-based; conditions: K1, 72 h; method in brief: as §1
[5] = Cytotoxicity against African green monkey Vero cells after 3 days by resazurin dye based fluorescence assay; format: cell-based; conditions: chlorocebus sabaeus
Method in brief: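 VERO kidney cells kept in MEM with 15% FBS, 5% CO₂, 37 °C. Cells exposed to serial compound dilutions for three days. Then 10% resazurin added as viability marker. Fluorescence read at Ex 530 ± 25 nm / Em 590 ± 25 nm. Median cytotoxic concentration (CC₅₀) calculated from readings.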

[6] = Resistance index, ratio of IC50 for chloroquine-resistant Plasmodium falciparum K1 asynchronous cultures infected in human erythrocytes to IC50 for chloroquine-sensitive Plasmodium falciparum 3D7 asynchronous cultures infected in human erythrocytes; format: functional
[7] = Selectivity index, ratio of CC50 for African green monkey Vero cells to IC50 for chloroquine-sensitive Plasmodium falciparum 3D7 asynchronous cultures infected in human erythrocytes; format: toxicity, cell-based; conditions: read-out: Ratio CC50/IC50
[8] = Selectivity index, ratio of CC50 for African green monkey Vero cells to IC50 for chloroquine-resistant Plasmodium falciparum K1 asynchronous cultures infected in human erythrocytes; format: toxicity, cell-based; conditions: read-out: Ratio CC50/IC50

Compound	IC50 (Plasmodium falciparum [1])	IC50 (Plasmodium falciparum [2])	IC50 (Plasmodium falciparum [3])	IC50 (Plasmodium falciparum [4])	CC50 at 72 h [5]	Ratio IC50 [6]	selectivity ratio [7]	selectivity ratio [8]
CN(C/C=C/CN)C[C@H]1O[C@@H](n2cnc3c(N)ncnc32)[C@H](O)[C@@H]1O	2 to 3 µM	2 to 3 µM	–	–	–	–	–	–
COC(=O)C[C@@H]([C@H]1O[C@@H]2OC(C)(C)O[C@@H]2[C@H]1OCc1ccccc1)n1cnc2c(N)ncnc21	–	–	4.44 µM	4.79 µM	68.4 µM	1.07	15.4	14.3
CCOC(=O)C[C@@H]([C@H]1O[C@@H]2OC(C)(C)O[C@@H]2[C@H]1Oc1ccccc1[N+](=O)[O-])n1cnc2c(N)ncnc21	–	–	3.56 µM	4.93 µM	96.3 µM	1.38	27.1	19.5
CC(=O)c1ccc(-n2cnc3c(N)ncnc32)cc1	–	–	> 5 µM	–	–	–	–	–
CC1(C)O[C@H]2O[C@H]([C@H](CCO)n3cnc4c(N)ncnc43)[C@H](Oc3ccccc3[N+](=O)[O-])[C@H]2O1	–	–	3.62 µM	4.7 µM	148 µM	1.11	37.1	33.3
CC1(C)O[C@H]2O[C@H]([C@H](CC(=O)O)n3cnc4c(N)ncnc43)[C@H](Oc3ccccc3N)[C@H]2O1	–	–	4.82 µM	3.72 µM	67.1 µM	–	13.9	18
CCOC(=O)CCn1cnc2c(N)ncnc21	–	–	> 5 µM	–	–	–	–	–
CC1(C)O[C@H]2O[C@H]([C@@H](CCO)n3cnc4c(NCc5ccccc5)ncnc43)[C@H](OCc3ccccc3)[C@H]2O1	–	–	4.11 µM	4.99 µM	74.9 µM	1.21	18.2	15
CCOC(=O)C[C@@H]([C@H]1O[C@@H]2OC(C)(C)O[C@@H]2[C@H]1OCc1ccccc1)n1cnc2c(NCc3ccccc3)ncnc21	–	–	1.61 µM	1.14 µM	57.5 µM	0.7	35.7	50.4
CC1(C)O[C@H]2O[C@H]([C@H](CCO)n3cnc4c(NCc5ccccc5)ncnc43)[C@H](OCc3ccccc3)[C@H]2O1	–	–	3.99 µM	4.44 µM	61.2 µM	0.75	19.6	25.8
CCCCCCCCCCCCNc1ncnc2c1ncn2[C@@H](CC(=O)OCC)[C@H]1O[C@@H]2OC(C)(C)O[C@@H]2[C@H]1OCc1ccccc1	–	–	0.88 µM	1.13 µM	81.5 µM	1.28	92.6	72.1
CC1(C)O[C@H]2O[C@H]([C@H](CCO)n3cnc4c(N)ncnc43)[C@H](OCc3ccccc3)[C@H]2O1	–	–	4.31 µM	4.99 µM	97.1 µM	1.15	22.5	19.5
CCOC(=O)C[C@H]([C@H]1O[C@@H]2OC(C)(C)O[C@@H]2[C@H]1OCc1ccccc1)n1cnc2c(NCc3ccccc3)ncnc21	–	–	3.6 µM	2.27 µM	53.3 µM	0.63	14.8	23.5
CCOC(=O)C[C@@H]([C@H]1O[C@@H]2OC(C)(C)O[C@@H]2[C@H]1Oc1ccccc1N)n1cnc2c(N)ncnc21	–	–	4.47 µM	> 5 µM	89.7 µM	>1.11	20.1	< 17.9
CC(O)c1ccc(-n2cnc3c(N)ncnc32)cc1 (stereo not given)	–	–	> 5 µM	–	–	–	–	–
CC1(C)O[C@H]2O[C@H]([C@H](CCO)n3cnc4c(N)ncnc43)[C@@H](OCc3ccccc3)[C@H]2O1	–	–	4.52 µM	4.09 µM	148 µM	1.29	40.9	31.5
COC(=O)C[C@H]([C@H]1O[C@@H]2OC(C)(C)O[C@@H]2[C@H]1OCc1ccccc1)n1cnc2c(N)ncnc21	–	–	4.12 µM	4.09 µM	86.3 µM	0.99	20.9	21.1
CC1(C)O[C@H]2O[C@H]([C@@H](CCO)n3cnc4c(N)ncnc43)[C@H](Oc3ccccc3[N+](=O)[O-])[C@H]2O1	–	–	3.13 µM	2.37 µM	51.8 µM	0.9	11.5	12.7
CCOC(=O)C[C@H]([C@H]1O[C@@H]2OC(C)(C)O[C@@H]2[C@H]1Oc1ccccc1[N+](=O)[O-])n1cnc2c(N)ncnc21	–	–	4.24 µM	4.25 µM	119 µM	1	28.1	28
CCCCCCCCCCCCNc1ncnc2c1ncn2[C@H](CC(=O)OCC)[C@H]1O[C@@H]2OC(C)(C)O[C@@H]2[C@H]1OCc1ccccc1	–	–	1.01 µM	2.57 µM	45 µM	2.54	44.5	17.5

Source: ChEMBL document CHEMBL4257512, “Synthesis and antiplasmodial activity of purine-based C-nucleoside analogues” (Medchemcomm, 2018)
